# Reference: paper PMC10917149 (European journal of medicinal chemistry, 2023)
# pKi: −log10 of the molar value. Entries after “also recorded” stand apart in the source; their conditions may differ. Where two headings read alike, the source gives them in different places.
# Experiments:
# CB1R and CB2R = experiment: Competition for [3H]CP55940 binding in HEK293 cell membranes; parameters: species or system human; settings: HEK293 cell membranes without heterologous CB1R/CB2R
# AI-sensitive GPCRs [1] = experiment: Competition for [3H]WIN55212-2 binding in HEK293 cell membranes; parameters: species or system human
# Summary of the method: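 P2 membrane fractions were prepared from independent HEK293 cultures, which lack CB1R and CB2R. Membranes were incubated with [³H]WIN55212-2 and increasing concentrations of test compound, and specific binding was measured by filtration. Nonspecific binding was defined with 1 μM unlabelled WIN55212-2.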
# human CB1R = human CB1R (Homo sapiens, UniProt P21554); experiment: CB1R internalization in HEK293 cells stably expressing HA-tagged CB1R; format: cell-based; settings: AI compounds tested at 3 μM
# Chain of human CB1R (P21554 whole entry): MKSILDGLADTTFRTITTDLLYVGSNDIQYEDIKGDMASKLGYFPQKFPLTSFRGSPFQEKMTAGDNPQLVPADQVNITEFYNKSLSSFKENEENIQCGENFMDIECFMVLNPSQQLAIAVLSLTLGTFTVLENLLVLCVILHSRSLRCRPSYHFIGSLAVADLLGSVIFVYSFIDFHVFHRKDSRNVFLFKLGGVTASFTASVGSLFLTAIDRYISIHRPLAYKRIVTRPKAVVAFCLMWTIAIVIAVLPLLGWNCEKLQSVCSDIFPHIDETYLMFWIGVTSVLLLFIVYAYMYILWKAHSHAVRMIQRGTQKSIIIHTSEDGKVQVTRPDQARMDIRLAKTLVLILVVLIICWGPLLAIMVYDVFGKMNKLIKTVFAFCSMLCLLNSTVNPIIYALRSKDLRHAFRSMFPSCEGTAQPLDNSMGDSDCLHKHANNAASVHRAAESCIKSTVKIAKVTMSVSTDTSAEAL
# Summary of the method: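 Human CB1R carrying an HA tag was expressed in cultured HEK293 cells. Test compound was applied at 3 μM, with CP55940 at 1 μM as the positive control. Internalization was read as % of vehicle control. Data are mean ± SEM of 3–5 independent experiments, compared by one-way ANOVA with Bonferroni post-test.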
# mouse CB2R = settings: cited from earlier work
# human CB2R = human CB2R (Homo sapiens, UniProt P34972); experiment: CB2R internalization in HEK293 cells stably expressing HA-tagged CB2R; format: cell-based; settings: AI compounds tested at 3 μM
# Chain of human CB2R (P34972 whole entry): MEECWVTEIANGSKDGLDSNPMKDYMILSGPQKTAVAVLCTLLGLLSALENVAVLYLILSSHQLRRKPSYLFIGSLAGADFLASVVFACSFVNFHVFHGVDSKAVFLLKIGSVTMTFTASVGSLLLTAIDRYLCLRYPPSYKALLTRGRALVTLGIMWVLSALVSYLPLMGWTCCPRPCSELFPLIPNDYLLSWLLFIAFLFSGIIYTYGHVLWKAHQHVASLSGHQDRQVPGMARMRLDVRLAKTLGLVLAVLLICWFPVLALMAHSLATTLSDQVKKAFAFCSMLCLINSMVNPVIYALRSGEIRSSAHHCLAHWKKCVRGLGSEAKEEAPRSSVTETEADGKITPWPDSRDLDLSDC
# Summary of the method: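 HA-tagged human CB2R was expressed heterologously in cultured HEK293 cells. Test compound was given at 3 μM, with or without the CB2R antagonist AM630 at 1 μM; CP55940 at 1 μM served as the positive control. Internalization was expressed as % of vehicle control. Mean ± SEM of 3–5 independent experiments; one-way ANOVA with Bonferroni post-test.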
# AI-sensitive GPCRs [2] = experiment: [35S]GTPγS binding in HEK293 cell membranes; format: biochemical, human; settings: for [35S]GTPγS response after pertussis toxin: PTX 100 ng/ml pretreatment of HEK293 cells for 20 h
# [3] = read-out: KiHigh (AIHigh binding sites), high affinity site
compound,measurement,setting,value
CCCCCCC(C)(C)c1ccc([C@@H]2C[C@H](O)CC[C@H]2CCCO)c(O)c1 [CP55940],competition for [3H]CP55940 binding (in words),CB1R and CB2R,failed to compete
Cc1ccc(C(=O)c2c(C)n(CCN3CCOCC3)c3ccccc23)c2ccccc12 [Compound 2],manner of competition for [3H]WIN55212-2 binding (biphasic / monophasic),AI-sensitive GPCRs [1],biphasic
same,pKi,AI-sensitive GPCRs [1]; [3],9.10
same,CB1R internalization (in words),human CB1R,retained significant activity; also recorded: stimulate significant CB1R internalization
same,activation of mouse CB2R measured by receptor internalization,mouse CB2R,do not activate
same,CB2R internalization (in words),human CB2R,stimulated significant CB2R internalization; also recorded: activate
Cc1ccc(C(=O)c2c3n(c4ccccc24)CCCC3)c2ccccc12 [Compound 4],manner of competition for [3H]WIN55212-2 binding (biphasic / monophasic),AI-sensitive GPCRs [1],biphasic
same,CB1R internalization (in words),human CB1R,retained significant activity; also recorded: stimulate significant CB1R internalization
same,activation of mouse CB2R measured by receptor internalization,mouse CB2R,do not activate
same,CB2R internalization (in words),human CB2R,stimulated significant CB2R internalization; also recorded: activate
Cc1ccc(C(=O)c2c(C)n(CC(F)(F)F)c3ccccc23)c2ccccc12 [Compound 5],CB1R internalization (in words),human CB1R,inactive
same,activation of mouse CB2R measured by receptor internalization,mouse CB2R,do not activate
same,CB2R internalization (in words),human CB2R,stimulated significant CB2R internalization; also recorded: activate
COc1ccc2c(c1)c(C(=O)c1ccc(C)c3ccccc13)c(C)n2CCN1CCOCC1 [Compound 7],competition for [3H]WIN55212-2 binding (in words),AI-sensitive GPCRs [1],inactive; also recorded: loss of binding
COc1ccc2c(C(=O)c3ccc(C)c4ccccc34)c(C)n(CCN3CCOCC3)c2c1 [Compound 8],stimulation of [35S]GTPγS binding (in words),AI-sensitive GPCRs [2],increase
Cc1ccc(C(=O)c2c(C)n(CCN3CCOCC3)c3ccc(Cl)cc23)c2ccccc12 [Compound 9],manner of competition for [3H]WIN55212-2 binding (biphasic / monophasic),AI-sensitive GPCRs [1],biphasic
same,pKi,AI-sensitive GPCRs [1]; [3],8.00
same,pKi,"AI-sensitive GPCRs [1]; read-out: KiLow (AILow binding sites), low affinity site",5.64
Cc1ccc(C(=O)c2c(C)n(CCN3CCOCC3)c3cc(Cl)ccc23)c2ccccc12 [Compound 10],KiLow (AILow binding sites),AI-sensitive GPCRs [1]; low affinity site,undetectable
same,stimulation of [35S]GTPγS binding (in words),AI-sensitive GPCRs [2],increase
same,[35S]GTPγS response after pertussis toxin,AI-sensitive GPCRs [2],pertussis toxin-sensitive
Cc1ccc(C(=O)c2c(C)n(CCN3CCOCC3)c3cc(Cl)cc(Cl)c23)c2ccccc12 [Compound 11],competition for [3H]WIN55212-2 binding (in words),AI-sensitive GPCRs [1],inactive
same,binding at 1 μM,AI-sensitive GPCRs [1]; at 1 μM,no measurable binding
Cc1ccc(C(=O)c2c(C)n(CCN3CCOCC3)c3ncccc23)c2ccccc12 [Compound 12],enhanced activity at AIHigh versus AILow,AI-sensitive GPCRs [1],~ 1000 fold
same,manner of competition for [3H]WIN55212-2 binding (biphasic / monophasic),AI-sensitive GPCRs [1],biphasic
same,pKi,AI-sensitive GPCRs [1]; [3],9.40
same,stimulation of [35S]GTPγS binding (in words),AI-sensitive GPCRs [2],increase
same,[35S]GTPγS response after pertussis toxin,AI-sensitive GPCRs [2],pertussis toxin-sensitive
same,CB1R internalization (in words),human CB1R,retained significant activity; also recorded: stimulate significant CB1R internalization
same,activation of mouse CB2R measured by receptor internalization,mouse CB2R,do not activate
same,CB2R internalization (in words),human CB2R,stimulated significant CB2R internalization; also recorded: activate
Cc1ccc(C(=O)c2c(C)n(CCN3CCOCC3)c3cnccc23)c2ccccc12 [Compound 13],manner of competition for [3H]WIN55212-2 binding (biphasic / monophasic),AI-sensitive GPCRs [1],biphasic
same,pKi,AI-sensitive GPCRs [1]; [3],8.24
CCn1c(C)c(C(=O)c2ccc(OC)cc2)c2ccccc21 [Compound 14],competition for [3H]WIN55212-2 binding (in words),AI-sensitive GPCRs [1],inactive
"C1=C(CCN2CCOCC2)c2ccccc2/C1=C\c1cccc2ccccc12 [Compound 31, reference compound]",competition for [3H]WIN55212-2 binding (in words),AI-sensitive GPCRs [1],compete
same,stimulation of [35S]GTPγS binding (in words),AI-sensitive GPCRs [2],stimulated
"C1=C(CCN2CCOCC2)c2ccccc2/C1=C/c1cccc2ccccc12 [Compound 32, reference compound]",competition for [3H]WIN55212-2 binding (in words),AI-sensitive GPCRs [1],weakly competes
"CC1=C(CCN2CCOCC2)c2ccccc2/C1=C\c1cccc2ccccc12 [Compound 33, reference compound]",competition for [3H]WIN55212-2 binding (in words),AI-sensitive GPCRs [1],compete
same,stimulation of [35S]GTPγS binding (in words),AI-sensitive GPCRs [2],stimulated
"CC1=C(CCN2CCOCC2)c2ccccc2/C1=C/c1cccc2ccccc12 [Compound 34, reference compound]",competition for [3H]WIN55212-2 binding (in words),AI-sensitive GPCRs [1],does not compete; also recorded: no significant competition
"Cc1c(C(=O)c2cccc3ccccc23)c2ccccc2n1C [JWH-042, reference compound]",manner of competition for [3H]WIN55212-2 binding (biphasic / monophasic),AI-sensitive GPCRs [1],biphasic
"Cc1ccc(C(=O)c2c(C)n(C)c3ccccc23)c2ccccc12 [JWH-450, reference compound]",manner of competition for [3H]WIN55212-2 binding (biphasic / monophasic),AI-sensitive GPCRs [1],biphasic
"CCn1c(C)c(C(=O)c2ccc(C)c3ccccc23)c2ccccc21 [JWH-451, reference compound]",manner of competition for [3H]WIN55212-2 binding (biphasic / monophasic),AI-sensitive GPCRs [1],biphasic
same,pKi,AI-sensitive GPCRs [1]; [3],8.82
same,stimulation of [35S]GTPγS binding (in words),AI-sensitive GPCRs [2],increases
same,[35S]GTPγS response after pertussis toxin,AI-sensitive GPCRs [2],significantly reduced
same,[35S]GTPγS response in presence of CB1R and CB2R antagonists,AI-sensitive GPCRs [2]; SR141617 (1 μM) and SR144528 (1 μM),insensitive; also recorded: not affected
same,CB1R internalization (in words),human CB1R,inactive
same,activation of mouse CB2R measured by receptor internalization,mouse CB2R,do not activate
same,CB2R internalization (in words),human CB2R,stimulated significant CB2R internalization; also recorded: activate
Cc1c(C(=O)NN2CCCCC2)nn(-c2ccc(Cl)cc2Cl)c1-c1ccc(Cl)cc1 [SR141617],competition for [3H]CP55940 binding (in words),CB1R and CB2R,failed to compete
"Cc1c(C(=O)c2cccc3ccccc23)c2cccc3c2n1[C@@H](CN1CCOCC1)CO3 [WIN55212-2, reference compound]",manner of competition for [3H]WIN55212-2 binding (biphasic / monophasic),AI-sensitive GPCRs [1],biphasic
same,pKi,"AI-sensitive GPCRs [1]; read-out: KiHigh, high affinity site of biphasic competition curve",10.37
same,pKi,"AI-sensitive GPCRs [1]; read-out: KiLow, low affinity site of biphasic competition curve",8.14
"Cc1c(C(=O)c2cccc3ccccc23)c2cccc3c2n1[C@H](CN1CCOCC1)CO3 [WIN55212–3, reference compound]",competition for [3H]WIN55212-2 binding (in words),AI-sensitive GPCRs [1],absence of competition
SR144528,competition for [3H]CP55940 binding (in words),CB1R and CB2R,failed to compete
